This note sets out measurements from ChEMBL document CHEMBL3044872, “Synthesis and quantitative structure-activity relationships of fluorine-containing 4,4-dihydroxylmethyl-2-aryliminooxazo(thiazo)lidines as trehalase inhibitors” (J Agric Food Chem, 2001).

In experiment [1] the test system is Drosophila melanogaster. Briefly: Insecticidal activity against adult Drosophila melanogaster cultured on compound-treated corn media assessed as inhibition of flight at 200 ppm after 48 hr relative to control. The format is functional. The method, boiled down:
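Wild-type adult flies fed corn medium containing compound for 48 h. Flies ether-anesthetized for 2 min and glued by the abdomen to the arm of a computer-monitored flight mill; flown at 25 °C under natural light. Inhibition % = (1 − treated flight distance/untreated flight distance) × 100.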

In another experiment the target is T1, Uncharacterized protein (Sus scrofa, UniProt I3LIR5).
T1 sequence (I3LIR5 whole entry): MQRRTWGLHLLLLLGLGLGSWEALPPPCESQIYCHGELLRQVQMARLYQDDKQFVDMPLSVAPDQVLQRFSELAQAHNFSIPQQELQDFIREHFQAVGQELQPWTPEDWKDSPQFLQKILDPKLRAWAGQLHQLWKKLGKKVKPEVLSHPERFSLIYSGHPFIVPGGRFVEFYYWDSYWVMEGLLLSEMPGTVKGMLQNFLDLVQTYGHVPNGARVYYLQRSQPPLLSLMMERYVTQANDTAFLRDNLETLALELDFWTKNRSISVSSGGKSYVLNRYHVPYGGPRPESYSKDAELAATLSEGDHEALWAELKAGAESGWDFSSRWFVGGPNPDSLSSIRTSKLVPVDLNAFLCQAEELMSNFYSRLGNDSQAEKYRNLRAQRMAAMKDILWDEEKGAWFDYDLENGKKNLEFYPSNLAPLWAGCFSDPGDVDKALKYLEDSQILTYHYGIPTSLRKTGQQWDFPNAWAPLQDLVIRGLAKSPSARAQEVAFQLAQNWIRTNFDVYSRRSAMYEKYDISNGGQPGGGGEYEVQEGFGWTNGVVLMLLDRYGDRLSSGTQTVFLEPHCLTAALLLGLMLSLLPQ
Briefly: Inhibition of Sus scrofa (pig) trehalase using trehaloase as substrate incubated for 15 min prior to substrate addition measured after 1.5 hr by spectrophotometric analysis. In a few lines: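 Porcine trehalase (1.08 µg) in […], pH 5.5, preincubated with compound in DMSO for 15 min at 37 °C. […] added, then incubated 1.5 h at 37 °C. Stopped with Ba(OH)2/Zn(OH)2 and centrifuged. Glucose measured by glucose oxidase/peroxidase/ABTS (30 min, room temperature), A660, against a glucose standard curve. At least 5 concentrations; expressed as pIC50.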

Experiment [2] has as its system Drosophila melanogaster. Briefly: Larvicidal activity against Drosophila melanogaster at 200 ppm relative to control. It counts as functional. The method, boiled down:
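One hundred wild-type eggs placed on 8 cm3 yeast/corn meal/agar medium containing compound at 200 ppm, dissolved in DMSO.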

The next experiment has as its target T2, Trehalase (Bombyx mori, UniProt P32358).
T2 sequence (P32358 whole entry): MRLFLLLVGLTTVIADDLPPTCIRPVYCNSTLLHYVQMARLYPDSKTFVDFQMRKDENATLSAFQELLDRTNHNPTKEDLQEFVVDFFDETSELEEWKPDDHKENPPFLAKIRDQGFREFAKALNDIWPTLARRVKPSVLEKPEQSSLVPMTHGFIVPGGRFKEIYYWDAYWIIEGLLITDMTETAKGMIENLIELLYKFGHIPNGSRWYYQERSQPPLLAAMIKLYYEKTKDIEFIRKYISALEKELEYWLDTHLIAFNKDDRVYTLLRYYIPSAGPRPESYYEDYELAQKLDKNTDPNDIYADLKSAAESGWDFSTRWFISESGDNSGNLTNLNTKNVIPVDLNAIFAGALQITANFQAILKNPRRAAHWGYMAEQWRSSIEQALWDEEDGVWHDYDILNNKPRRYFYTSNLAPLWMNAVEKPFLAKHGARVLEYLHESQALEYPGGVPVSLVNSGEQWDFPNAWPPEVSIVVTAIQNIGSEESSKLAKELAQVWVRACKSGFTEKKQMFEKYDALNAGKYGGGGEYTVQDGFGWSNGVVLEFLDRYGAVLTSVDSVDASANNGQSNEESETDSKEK
Briefly: Inhibition of Bombyx mori trehalase.

Molecules are shown by their SMILES. pIC50: −log10 of the molar value.

In the case of `OCC1(CO)CS/C(=N\c2ccc(F)cc2F)N1`, in the experiment with Drosophila melanogaster [1], the inhibition (in general, the relative decrease from the control value, in per cent) at 200 ppm came to 1.7%. Further, the pIC50 (usually the IC50 on a negative log10 scale, so that one unit is a factor of ten) against Uncharacterized protein is 2.21. In the experiment on Drosophila melanogaster [2], this compound had an Activity of 35.1%.
Taken in the same sequence, the figures for `OCC1(CO)CO/C(=N\c2ccc(F)cc2)N1` were 35.7%, 3.58 and 56.3%.
On to `OCC1(CO)CO/C(=N\c2ccccc2F)N1`, for which, in the experiment on Drosophila melanogaster [1], the inhibition at 200 ppm was found to be 30.7%. For the same compound, at Uncharacterized protein, the pIC50 is 4.12. The same compound came in with an Activity in the experiment on Drosophila melanogaster [2] of 45.2%.
Taken in the same sequence, the figures for `OCC1(CO)CO/C(=N\c2ccc(F)c(Cl)c2)N1` were 37.2%, 4.45 and 65%.
For `OCC1(CO)CO/C(=N\c2ccc(F)c(F)c2F)N1` the same measures were 16.6%, 4.07 and 50.4%.
As for `OCC1(CO)CS/C(=N\c2ccccc2F)N1`, the inhibition at 200 ppm in the experiment with Drosophila melanogaster [1] came out at 45.4%. At Uncharacterized protein, this compound had a pIC50 of 3.08. The compound also gave an Activity in the experiment on Drosophila melanogaster [2] of 66.5%.
Taken in the same sequence, the figures for `OCC1(CO)CO/C(=N\c2ccc(F)cc2F)N1` were 2.7%, 3.05 and 17.2%.
Taken in the same sequence, the figures for `OCC1(CO)CS/C(=N\c2ccc(F)c(F)c2F)N1` were 26.9%, 3.15 and 65.3%.
Taken in the same sequence, the figures for `OCC1(CO)CS/C(=N\c2ccc(F)cc2)N1` were 37.2%, 3.24 and 60.4%.
For `OC[C@H]1O[C@H](NC2=N[C@@H]3[C@H](O2)[C@@H](O)[C@H](O)[C@]3(O)CO)[C@H](O)[C@@H](O)[C@@H]1O` [TREHAZOLIN], the pIC50 at Trehalase was 7.31.
Turning to `OCC1(CO)CS/C(=N\c2ccc(F)c(Cl)c2)N1`, in the experiment with Drosophila melanogaster [1], the inhibition at 200 ppm is 49.7%. On Uncharacterized protein, this compound showed a pIC50 of 3.62. The Activity with Drosophila melanogaster [2] is 76%.
